# Pf Dd2 inh: P. falciparum Dd2 growth inhibition. SYBR Green, 72 h; hits give low values. activity change, % at 10 µM. 94,000 tested, 2.3% active. AID 1159554; in the data active = activity change below about -80%; inconclusive = no clear call, values can overlap the other calls
# KDM4C inh: blocks human GASC-1 (KDM4C) demethylase activity; 96,000 tested, 0.15% active; AID 720574; inhibition, % at 12.5 µM; GST-KDM4C 2-372, H3K9me3 peptide, LANCE TR-FRET;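 active = mean replicate inhibition above about 25%, with at least 55% of replicates also reaching it, limit read from the data, passing the limit was not always enough; inconclusive = only one of those two conditions met; inactive = neither condition met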
#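 Compound: one test concentration per compound; Material: GST-GASC-1 enzyme fragment 2-372; Amount: GASC-1 enzyme at 10 nM final in reaction; Also added: H3K9me3 peptide substrate, Fe(II), 2-oxoglutarate; Technique: LANCE TR-FRET; Times: 30 min demethylation and 1 h detection at room temperature.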
# IDH1 mut inh: IDH1 R132H (human) inhibition; 70,000 tested, 0.18% active; IDH1 R132H reductase, diaphorase/resazurin fluorescence, 60 min; O75874; inhibition, % at 10 µM; in the data active = inhibition above about 34%; inconclusive = no clear call, values can overlap the other calls; inactive = below about 11%;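 note: 0% = DMSO and 100% = no enzyme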
# Target sequence (O75874 whole entry R132H): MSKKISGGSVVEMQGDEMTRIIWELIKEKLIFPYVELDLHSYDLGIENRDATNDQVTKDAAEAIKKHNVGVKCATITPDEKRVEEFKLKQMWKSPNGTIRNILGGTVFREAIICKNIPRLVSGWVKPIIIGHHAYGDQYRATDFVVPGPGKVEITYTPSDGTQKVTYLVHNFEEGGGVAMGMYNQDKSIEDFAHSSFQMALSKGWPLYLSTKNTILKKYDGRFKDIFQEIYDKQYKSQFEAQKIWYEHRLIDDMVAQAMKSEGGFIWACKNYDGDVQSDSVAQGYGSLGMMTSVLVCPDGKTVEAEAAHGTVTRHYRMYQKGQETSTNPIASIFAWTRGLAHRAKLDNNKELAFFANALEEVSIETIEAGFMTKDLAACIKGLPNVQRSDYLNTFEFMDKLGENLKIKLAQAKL
# T cruzi growth-1: T. cruzi proliferation inhibition. T. cruzi beta-gal in NIH3T3, GalScreen luminescence, 90 h. 77,000 tested, 5.9% active. inhibition, % at 8.34 µM. AID 624255;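 active = mean inhibition above about 93%, with at least 55% of replicates each passing it, limit read from the data, passing the limit was not always enough; inconclusive = only one of those two conditions holds; inactive = neither condition holds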
# T cruzi growth-2: blocks T. cruzi growth in NIH3T3 host cells. T. cruzi beta-gal in NIH3T3, GalScreen luminescence, 90 h. inhibition, % at 8.35 µM. AID 651739. shares compounds with T cruzi growth-1. 5,600 tested, 72% active;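 active = mean replicate inhibition above about 95% and at least 55% of replicates individually reaching it, limit read from the data; inconclusive = only one of the two criteria is met; inactive = neither criterion is met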
# T cruzi growth-3: Trypanosoma cruzi proliferation inhibition | shares compounds with T cruzi growth-1 | T. cruzi beta-gal in NIH3T3, GalScreen luminescence, 90 h | inhibition, % at 2.09 µM | 5,600 tested, 21% active | AID 651740;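 active = mean inhibition above about 95%, with at least 55% of replicates also reaching it, limit read from the data; inconclusive = meets just one of the two conditions; inactive = meets neither condition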;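 note: plate controls were neutral control median for no effect and positive control median for full effect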
# 3T3 cytotox: NIH/3T3 (mouse) viability loss; shares compounds with T cruzi growth-1; NIH/3T3 viability, CellTiter-Glo ATP luminescence, 90 h; cytotoxicity (signal decrease), % at 8.35 µM; 5,600 tested, 14% active; AID 651742;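 active = mean signal decrease across replicates above about 35% based on untreated-well scatter, with enough replicates individually passing, limit read from the data; inconclusive = no rule stated though some were filed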;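 note: 0% = median of neutral control wells and 100% = median of positive control wells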
# 3T3 cytotox 2: cytotoxicity in mouse NIH/3T3 fibroblasts; AID 651744; 5,600 tested, 56% active; NIH/3T3 viability, CellTiter-Glo ATP luminescence, 90 h; shares compounds with T cruzi growth-1; inhibition, % at 24.9 µM;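 active = mean loss of cell viability signal at or above a set limit, and enough replicates individually reaching it; inconclusive = meets only the mean limit or only the replicate share; inactive = meets neither condition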;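 note: 0% = median of neutral control wells and 100% = median of positive control wells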
# * marks the source's active call; other numbers are inactive results; u = inconclusive; x = no result given; ! = not active in a repeat. Rows were chosen to be rich in hits. Some 5.9% of all compounds tested hit in one or more screens of this group.
SMILES,Pf Dd2 inh,KDM4C inh,IDH1 mut inh,T cruzi growth-1,T cruzi growth-2,T cruzi growth-3,3T3 cytotox,3T3 cytotox 2
O=C(CCc1ccccc1)c1c(O)cc(O)cc1O,x,x,2,x,x,x,x,x
COc1cccc(NC(=O)N2C[C@H](O)COC[C@H]3O[C@@H](CC(=O)NC4Cc5ccccc5C4)CC[C@@H]32)c1,13,1,x,109*,-7,-42,-16,-4
C[C@H]1CN([C@@H](C)CO)S(=O)(=O)c2ccc(C#Cc3ccccc3)cc2O[C@H]1CN(C)CC1CC1,-83*,-3,0,117*,103*,52,34,105*
O=C(C[C@@H]1CC[C@H]2[C@@H](COC[C@H](O)CN2S(=O)(=O)c2ccc(F)cc2)O1)NCc1ccc(Cl)c(Cl)c1,-4,0,x,34,x,x,x,x
COc1ccc(NC(=O)Nc2ccc3c(c2)C(=O)N([C@@H](C)CO)C[C@@H](C)[C@H](CN(C)C(=O)Nc2c(C)noc2C)O3)cc1,32,1,-12,-22,x,x,x,x
CN1C(=O)c2cc(NC(=O)c3cnccn3)ccc2OC[C@H]2O[C@@H](CC(=O)N[C@H]3CCN(Cc4ccccc4)C3)CC[C@H]21,u,4,x,114*,104*,103*,-9,-10
COc1ccc(C#Cc2cccc(-c3nc(C(=O)O)cc4c3[C@H](CCO)N(S(=O)C(C)(C)C)C4)c2)cc1OC (stereo partly drawn),x,13,x,60,x,x,x,x
COc1ccc(S(=O)(=O)Nc2cccc3c2O[C@@H](CN(C)C(=O)Nc2ccc(C(F)(F)F)cc2)[C@H](C)CN([C@@H](C)CO)C3=O)cc1,-9,1,x,33,x,x,x,x
CC(C)NC(=O)N1CCCCN2[C@H](CO)[C@H](c3ccc(C4=CCCC4)cc3)[C@@H]2C1,18,2,x,117*,113*,106*,8,-8
O=C(C[C@H]1C=C[C@@H](NC(=O)c2ccccc2)[C@H](CO)O1)NCc1ccc(Oc2ccccc2)cc1,-11,-1,0,33,x,x,x,x
C[C@@H]1CCCCO[C@H](CN(C)C(=O)Nc2cccc3ccccc23)[C@H](C)CN([C@@H](C)CO)C(=O)c2cc(NC(=O)Nc3ccc(C(F)(F)F)cc3)ccc2O1,-63,-1,-3,109*,111*,113*,7,12
C[C@H]1CCCCO[C@@H](CN(C)S(=O)(=O)c2cccs2)[C@@H](C)CN([C@@H](C)CO)C(=O)c2cc(NC(=O)Nc3ccc(F)cc3)ccc2O1,-45,0,-2,99*,109*,59,18,27*
C[C@H](CO)N1C[C@H](C)[C@H](CN(C)Cc2cccc(C(=O)O)c2)OCc2ccccc2-c2c(n(C)c3ccccc23)C1=O,49,0,-10,-16,x,x,x,x
COc1ccc(S(=O)(=O)Nc2ccc3c(c2)C(=O)N([C@@H](C)CO)C[C@H](C)[C@H](CN(C)Cc2ccc(-c4ccccc4)cc2)O3)cc1,9,-2,0,u,103*,19,11,88*
CN(C)CC(=O)Nc1ccc2c(c1)[C@H]1C[C@@H](CC(=O)N3CCc4ccccc4C3)O[C@H](CO)[C@H]1O2,14,-2,0,105*,65,9,-9,-4
CCC(=O)N(CC)C[C@H]1[C@H](c2ccccc2)[C@@H](CO)N1C(=O)C1CCC1,15,-1,x,5,x,x,x,x
Cc1ccc(S(=O)(=O)Nc2ccc3c(c2)C(=O)N([C@H](C)CO)C[C@H](C)[C@H](CN(C)S(=O)(=O)c2ccc(Cl)cc2)OCCCC[C@@H](C)O3)cc1,-53,15,x,u,101*,85,26,21
C[C@H](CO)N1C[C@H](C)[C@H](CN(C)C(=O)c2cccc(F)c2)Oc2cc(C#CC3CCCC3)ccc2S1(=O)=O,-65,-1,x,123*,103*,78,5,103*
OC[C@H]1[C@H](c2ccc(C#Cc3ccccc3)cc2)[C@@H]2CN(CC3CCOCC3)CCCCN12,-63,-1,x,u,106*,56,31,106*
COc1cccc(S(=O)(=O)N2C[C@@H]3N[C@H](C2)C3c2ccc(-c3cccc(C)c3)cc2)c1 (stereo partly drawn),11,5,x,x,x,x,x,x
CC(C)NC(=O)Nc1ccc2c(c1)C(=O)N([C@H](C)CO)C[C@H](C)[C@H](CN(C)C(=O)NC(C)C)OCCCC[C@@H](C)O2,-33,0,0,12,x,x,x,x
C[C@H](CO)N1C[C@H](C)[C@H](CN(C)S(C)(=O)=O)Oc2cc(-c3ccccc3)ccc2S1(=O)=O,-8,-3,1,24,x,x,x,x
C[C@@H]1CN([C@@H](C)CO)C(=O)Cc2cc(N(C)C)ccc2O[C@H]1CN(C)Cc1ccc(C(=O)Nc2ccccc2N)cc1,-59,0,0,96*,106*,u,41*,82*
C[C@@H]1CN([C@H](C)CO)C(=O)c2cc(NS(C)(=O)=O)ccc2O[C@@H](C)CCCCO[C@H]1CN(C)Cc1ccc(C(F)(F)F)cc1,-34,1,x,116*,107*,108*,1,98*
CCCN(C)C[C@H]1Oc2cc(C#Cc3ccncc3)ccc2S(=O)(=O)N([C@H](C)CO)C[C@H]1C,-71,-2,0,x,x,x,x,x
SMILES,Pf Dd2 inh,KDM4C inh,IDH1 mut inh,T cruzi growth-1,T cruzi growth-2,T cruzi growth-3,3T3 cytotox,3T3 cytotox 2
O=C(NC1CCCC1)N1CCCCN2[C@H](CO)[C@H](c3ccc(-c4ccccc4)cc3)[C@@H]2C1,16,2,x,113*,113*,79,-17,63*
C[C@@H]1CCCCO[C@@H](CN(C)Cc2ccc(C(F)(F)F)cc2)[C@@H](C)CN([C@H](C)CO)C(=O)c2cc(NC(=O)Cc3ccccc3)ccc2O1,1,1,x,89,x,x,x,x
C[C@@H]1CN([C@@H](C)CO)C(=O)c2cc(NC(=O)Nc3ccccc3)ccc2O[C@@H](C)CCCCO[C@H]1CN(C)Cc1ccccc1,-67,0,x,x,x,x,x,x
O=C(Nc1cc(F)ccc1F)N1CCCCN2[C@@H](CO)[C@@H](c3ccc(-c4cccnc4)cc3)[C@@H]2C1,-36,0,x,82,x,x,x,x
COc1ccc(-c2ccccc2[C@@H]2[C@H](C#N)N(C(=O)C3CCC3)[C@H]2CO)cc1,13,2,x,x,x,x,x,x
O=C(c1ccccc1F)N1CC[C@H]2[C@H](CO)Nc3ccc(C#Cc4ccccc4)cc3[C@H]21,-39,-1,x,108*,111*,81,20,u

# Screening results (PubChem)
